Screening results deposited in PubChem by several laboratories.
SR-BI HDL uptake – inhibitors of SR-BI mediated HDL lipid uptake, primary screen, ldlA[mSR-BI] cells, fluorescence, single point. ldlA[mSR-BI] CHO cells, DiI-HDL uptake fluorescence, 3 h. inhibition, % at 12.5 µM. actives 0.96% (n = 320,000). Scavenger receptor class B member 1 (Mus musculus), Q61009;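 active = mean replicate inhibition of at least 70% and a set share of replicates each scoring 70 or more; inconclusive = meets just one of the two criteria; inactive = fails both criteria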
Target sequence (Q61009 whole entry, looked up): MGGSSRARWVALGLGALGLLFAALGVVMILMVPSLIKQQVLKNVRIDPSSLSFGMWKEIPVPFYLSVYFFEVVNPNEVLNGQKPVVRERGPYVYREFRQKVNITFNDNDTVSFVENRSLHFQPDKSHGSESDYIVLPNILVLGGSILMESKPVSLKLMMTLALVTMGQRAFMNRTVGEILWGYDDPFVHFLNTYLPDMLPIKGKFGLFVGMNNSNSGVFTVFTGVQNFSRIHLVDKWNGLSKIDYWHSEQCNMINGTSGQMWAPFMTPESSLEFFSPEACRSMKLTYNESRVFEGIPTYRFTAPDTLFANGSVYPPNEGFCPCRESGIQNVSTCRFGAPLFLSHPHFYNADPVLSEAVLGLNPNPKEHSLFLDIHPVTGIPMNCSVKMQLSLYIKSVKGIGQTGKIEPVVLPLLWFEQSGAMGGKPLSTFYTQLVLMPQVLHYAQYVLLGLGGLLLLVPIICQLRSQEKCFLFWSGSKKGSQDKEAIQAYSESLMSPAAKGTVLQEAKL
NSD2 inh – NSD2 histone methyltransferase inhibitors, primary screen, biochemical, AlphaScreen, single concentration, set 2. actives 0.54% (n = 310,000). inhibition, % at 12.5 µM. NSD2 peptide methylation, 120 min; in the data active = inhibition above about 50%
sPLA2-III inh – human group III sPLA2 inhibitors, primary screen, biochemical, QFRET, BODIPY PC-A2 liposome substrate; Group 3 secretory phospholipase A2 (Homo sapiens), Q9NZ20; QFRET BODIPY PC-A2 liposome hydrolysis, fluorescence; inhibition, % at 12.2 µM; actives 0.56% (n = 370,000);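 active = inhibition above mean plus 3 SD of compounds lying within the high and low control bounds, cut at about 19% in these data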
XiGFP reactiv – activators of inactive X chromosome reactivation, primary screen, imaging, XiGFP fibroblasts, GFP high-content imaging, set 2. actives 0.055% (n = 360,000). AID 743238, 2013. XiGFP mouse fibroblasts, % GFP-positive cells imaging, 3 d; cells co-treated with 5-aza-dC sensitizer; scaled so ellipticine positive control = 100%. activation, % at 7.58 µM;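 active = mean normalized replicate activation at least 10% and every replicate at or above 10%; inconclusive = only one of the two criteria met; inactive = mean below 10% and not all replicates reach 10%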
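System: 68-5-11 XiGFP fibroblast line | Buffer or medium: DMEM containing 5-aza-dC | Compound: Single point | Times: Compounds 3 days, fix/stain 15 min at room temperature | Benchmarks: Positive control ellipticine, 6 µM final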
SR-BI DiI-HDL act – activators of SR-BI mediated DiI-HDL uptake, primary screen, ldlA[mSR-BI] CHO cells, DiI fluorescence; 3 h; 100 = double the neutral-control signal; activation, % at 12.5 µM; actives 0.096% (n = 320,000); AID 504775, 2011;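 active = mean replicate activation of at least 60% and every replicate at or above 60%; inconclusive = mean or all-replicate condition met, but not both; inactive = mean below 60% and not all replicates reaching 60%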
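Test system: SR-BI-overexpressing, LDLR-lacking CHO cells. Measured by: DiI fluorescence, bottom read. Medium: Ham's F12 with 0.5% BSA, HEPES 25 mM, pH 7.4. Timing: 3 h uptake period with compound, 37 °C.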
ARNT TACC3 PPI – disruptors of ARNT/TACC3 protein interaction, primary screen, biochemical, AlphaScreen, single concentration; AlphaScreen His-ARNT PAS-B/GST-TACC3 binding, luminescence; TACC3 fragment carries E629A point mutation; inhibition, % at 9.99 µM; actives 0.66% (n = 390,000); AID 623870, 2012;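 active = mean inhibition of replicates at least 50% and at least half of replicates each reaching 50%; inconclusive = half or more replicates reach 50% but mean below 50%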
Hits are given with their value; . = inactive; ? = inconclusive; / = not tested or not shown. Rows were chosen to be rich in hits. Some 2% of all compounds tested hit in one or more screens of this group.

SMILES | SR-BI HDL uptake | NSD2 inh | sPLA2-III inh | XiGFP reactiv | SR-BI DiI-HDL act | ARNT TACC3 PPI
Cc1ccc(-c2cc(C(=O)NCc3ccco3)c3ccccc3n2)s1 | . | . | . | / | . | .
CC(NC(=O)c1cc(COc2ccccc2)on1)c1nccs1 (centres undefined) | . | . | . | . | . | .
CN(C(=O)c1cccc(NC(=O)Cc2ccc(NC(=O)C3CCCN(C(=O)C4CCCC4)C3)cc2)c1)C1CC1 (centres undefined) | 76 | / | . | . | . | .
CCNC(=O)c1c(NC(C)=O)sc2c1CCCC2 | . | . | . | / | . | .
CCOC(=O)c1ccccc1NC(=O)CSc1nnc(C)c(=O)[nH]1 | / | . | . | . | / | .
O=C(CCS(=O)(=O)c1ccccc1)Nc1ccccc1-c1nc2ccccc2s1 | 72 | . | . | . | . | .
CN(C)CCCC1Sc2ccccc2Sc2ccccc21 (centres undefined) | / | . | . | . | / | .
CCN(C(=O)COC(=O)c1c(-c2ccccc2)noc1C)C1CCS(=O)(=O)C1 (centres undefined) | . | . | . | / | . | .
NC(=O)c1cccc2ccccc12 | / | . | . | . | / | .
CCOc1ccc(S(=O)(=O)N2CCC(C(=O)Nc3cccc(NC(C)=O)c3)CC2)cc1 | / | . | . | . | / | .
COc1cc(NC(=O)c2sc3nc(C)nc(N4CCOCC4)c3c2C)cc(OC)c1OC | . | . | . | . | . | .
O=C(N/N=C/c1ccccc1O)c1cc[n+]([O-])cc1 | . | . | . | . | . | 63
CCCCOc1nc(N2CCOCC2)nc(C)c1[N+](=O)[O-] | . | . | . | . | . | .
O=C1C2C3C=CC(C3)C2C(=O)N1c1ccc2ccccc2n1 (centres undefined) | . | . | . | / | . | .
CN1CCN(c2cc(N3CCN(C(=O)c4ccco4)CC3)c3c4c(onc24)-c2ccccc2C3=O)CC1 | . | / | / | / | . | .
O=C(CSc1nnc(-c2cccnc2)o1)Nc1nccs1 | . | . | . | . | . | 50
Oc1ccccc1/C=N/Nc1nc2ccccc2o1 | 93 | . | . | . | . | .
CCn1c(C)c(/C=N/Nc2nc3ccccc3s2)c2ccccc21 | 112 | . | . | / | . | .
Cc1cc(N2CCCC2)ccc1NC(=O)COc1ccccc1 | 72 | . | . | . | . | .
COc1ccc([Si](C)(C)[C@@H]2[C@@H](CCO)O[C@]3(C(=O)N(Cc4ccc(N5CCCCC5=O)cc4)c4ccccc43)[C@H]2C)cc1 | / | / | / | / | / | .
Cc1ccc(-c2nnc(Nc3ccc(CC(N)=O)cc3)c3ccccc23)cc1S(N)(=O)=O | / | . | . | . | / | .
COc1ccc(Cl)cc1NC(=O)CN(C)Cc1cccs1 | 72 | . | . | . | . | .
CCOc1ccc(-n2cc(C(=O)NCc3ccco3)c3cc(OC)c(OC)cc3c2=O)cc1 | . | . | . | / | . | .
CCOC(=O)c1sc2nc(C)cc(C)c2c1N | . | . | . | / | . | .
CCOC(=O)[C@]12CCC=C1N(Cc1ccc3c(c1)OCO3)C(=O)[C@H](CC(=O)NCc1ccc(OC)c(OC)c1)C2 | / | / | . | . | / | /
SMILES | SR-BI HDL uptake | NSD2 inh | sPLA2-III inh | XiGFP reactiv | SR-BI DiI-HDL act | ARNT TACC3 PPI
Cc1ccc([N+](=O)[O-])cc1NC(=O)CSc1nncc2ccccc12 | . | . | . | . | . | .
CC1CN(C2CCN(S(=O)(=O)c3ccc(F)cc3)CC2)CC(C)O1 (centres undefined) | . | . | . | / | . | .
O=C(NCCc1nc2ccccc2[nH]1)c1ccc(Cl)c([N+](=O)[O-])c1 | . | . | . | . | . | .
Oc1ccc(C=NNc2nc3ccccc3s2)c(O)c1 | ? | . | . | . | . | .
Cc1ccc(C(=O)COC(=O)c2cn3ccccc3n2)cc1 | . | . | . | . | . | .
COc1ccc(-c2cc(-c3cc(F)ccc3O)[nH]n2)cc1OC | 72 | . | . | / | . | .
O=C(Nc1ccc[n+](CC(=O)c2cccc3ccccc23)c1)c1ccccc1 | . | . | . | . | . | /
COc1cc(CNc2nc(C)c([N+](=O)[O-])c(C)c2C#N)cc(OC)c1 | 76 | . | . | / | . | .
C[C@@H]1CN([C@@H](C)CO)C(=O)c2cc(-c3ccccc3F)cnc2O[C@@H]1CN(C)C(=O)NC1CCCCC1 | / | / | / | . | / | .
C#Cc1ccc([C@H]2C=C(C(=O)N3CCN(Cc4ccccc4)CC3)O[C@@H](OCc3ccc(CO)cc3)C2)cc1 | . | / | . | . | . | .
c1ccc(-c2nc(-c3ccccn3)nc(-c3ccccn3)n2)nc1 | . | . | . | . | . | 51
Cc1cc(OCC(=O)Nc2ccc(N3CCCC3)cc2)cc(C)c1Cl | 87 | . | . | / | . | .
Cc1cc2oc(=O)cc(-c3ccccc3)c2c(C)c1-c1ccc(N(C)C)cc1 | 78 | / | . | . | . | .
COc1cc(OC)cc(C(=O)NC(=S)Nc2cc3oc4ccccc4c3cc2OC)c1 | 81 | . | . | . | . | .
COCCNC(=S)N/N=C/c1ccc(-c2ccc([N+](=O)[O-])cc2)o1 | / | . | . | . | / | .
CCN1CCN(c2cc(C)c3cc(NC(=O)c4cccs4)ccc3n2)CC1 | / | / | . | 12 | / | .
COc1cc(OC)cc(-c2c(-c3ccc(F)cc3)c3cc(-c4ccc5[nH]ccc5c4)ccc3n2C)c1 | 87.6 | / | . | . | . | .
CO[C@H]1CC[C@@H]2CCOc3ccc(C#N)cc3C(=O)N(C)CCCC(=O)N(C)C[C@@H]1O2 | / | / | / | . | / | .
CCc1ccc(-c2cn(C3CCCCC3)c(=S)[nH]2)cc1 | . | . | 23 | . | . | .
C/C(=N\NC(=O)c1ccn(C)n1)c1cccc(NC(=O)c2ccncc2)c1 | . | . | . | . | . | .
COc1cc(OC)c(OC)cc1/C=N/Nc1nc2ccccc2[nH]1 | . | . | . | . | . | .
COc1ccc(C(=O)Nc2ccc(N3CCOCC3)cc2)cc1S(=O)(=O)NC1CCCC1 | 76 | . | . | . | . | .
Cc1nn(Cc2ccccc2Cl)c(C)c1NC(=O)c1cc(-c2ccc(F)cc2)on1 | 80 | . | . | / | . | .
